Reference: ChEMBL document CHEMBL1137375, “Design, synthesis, and biological evaluation of new 1,8-naphthyridin-4(1H)-on-3-carboxamide and quinolin-4(1H)-on-3-carboxamide derivatives as CB2 selective agonists” (J Med Chem, 2006)
The source made the active and inactive calls. The calls are words filed in the database; no cut-off is given here.

Tests used:
[1] = target: T1, Cannabinoid receptor 1 (Mus musculus, UniProt P47746); experiment: Displacement of [3H]CP-55940 from CB1 receptor in DBA/J2 mouse brain; assay type: tissue-based
T1 sequence (P47746 whole entry): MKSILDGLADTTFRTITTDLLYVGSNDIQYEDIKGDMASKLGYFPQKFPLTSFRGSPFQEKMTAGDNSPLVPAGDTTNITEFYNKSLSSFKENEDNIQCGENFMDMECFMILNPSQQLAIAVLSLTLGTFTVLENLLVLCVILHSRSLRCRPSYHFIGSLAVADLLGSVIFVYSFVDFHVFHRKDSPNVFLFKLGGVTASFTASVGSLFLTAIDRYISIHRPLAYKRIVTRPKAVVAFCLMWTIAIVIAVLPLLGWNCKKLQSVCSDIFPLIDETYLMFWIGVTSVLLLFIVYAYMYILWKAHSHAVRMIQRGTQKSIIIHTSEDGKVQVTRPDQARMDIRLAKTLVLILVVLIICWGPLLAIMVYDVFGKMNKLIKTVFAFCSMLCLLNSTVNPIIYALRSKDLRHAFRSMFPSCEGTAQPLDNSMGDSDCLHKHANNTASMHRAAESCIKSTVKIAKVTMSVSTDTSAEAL

[2] = target: Cannabinoid receptor 2 (Mus musculus, UniProt P47936); experiment: Displacement of [3H]CP-55940 from CB2 receptor in DBA/J2 mouse spleen
Sequence of Cannabinoid receptor 2 (P47936 whole entry): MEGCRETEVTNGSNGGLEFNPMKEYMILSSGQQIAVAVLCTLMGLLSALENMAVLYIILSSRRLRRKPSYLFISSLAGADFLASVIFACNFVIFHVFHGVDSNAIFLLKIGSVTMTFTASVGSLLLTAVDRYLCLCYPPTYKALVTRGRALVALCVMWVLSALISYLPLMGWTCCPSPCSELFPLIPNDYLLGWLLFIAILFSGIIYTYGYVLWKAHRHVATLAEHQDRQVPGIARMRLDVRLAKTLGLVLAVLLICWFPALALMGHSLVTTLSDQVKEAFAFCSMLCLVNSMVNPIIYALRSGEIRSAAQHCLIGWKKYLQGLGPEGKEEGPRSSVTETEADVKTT
Procedure, shortened: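 Membranes (40-60 µg protein) from mouse brain minus cerebellum (CB1) or spleen (CB2), incubated 1 h at 30 °C with 0.5 nM [3H]CP-55,940 in TME buffer (pH 7.4) with 5 mg/mL BSA. GF/C filtration, scintillation counting. IC50 by nonlinear fit, converted to Ki by Cheng-Prusoff; at least three membrane preparations.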

[3] = target: Cannabinoid receptor (Mus musculus) (UniProt P47746+P47936); experiment: Selectivity for DBA/J2 mouse CB2 receptor over CB1 receptor; assay type: protein assay
Sequence of Cannabinoid receptor (Mus musculus) (P47746 whole entry, looked up): as the sequence (P47746 whole entry) above
Sequence of Cannabinoid receptor (Mus musculus) (P47936 whole entry, looked up): as the sequence (P47936 whole entry) above

[4] = target: Cannabinoid receptor 1 (Mus musculus) (UniProt P47746); experiment: Activity at CB1 receptor assessed as stimulation of [35S]GTP-gamma-S binding in DBA/J2 mouse brain relative to control; assay type: functional
Sequence of Cannabinoid receptor 1 (Mus musculus) (P47746 whole entry): as the sequence (P47746 whole entry) above
Procedure, shortened: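 Mouse brain (minus cerebellum) P2 membranes, 5-10 µg protein, incubated 60 min at 30 °C in 50 mM Tris-HCl, 3 mM MgCl2, 0.2 mM EGTA, 100 mM NaCl, pH 7.4, 0.1% BSA, with 0.05 nM [35S]GTPγS, 30 µM GDP, compound 1-5000 nM. Filtration, scintillation counting. Nonspecific binding with 10 µM GTPγS. Stimulation as % above basal. EC50/Emax by nonlinear regression; at least four experiments in duplicate.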

[5] = target: T1, Cannabinoid receptor 1; experiment: (§1) Activity at CB1 receptor assessed as stimulation of [35S]GTP-gamma-S binding in DBA/J2 mouse brain; assay type: functional
[6] = target: Cannabinoid receptor 1 (Mus musculus) (UniProt P47746); experiment: as §1; assay type: functional; conditions: filed as agonist
[7] = target: Cannabinoid receptor 2 (Homo sapiens) (UniProt P34972); experiment: Activity at CB2 receptor assessed as reduction in CD203c expression in activated human basophil; assay type: functional
Sequence of Cannabinoid receptor 2 (Homo sapiens) (P34972 whole entry): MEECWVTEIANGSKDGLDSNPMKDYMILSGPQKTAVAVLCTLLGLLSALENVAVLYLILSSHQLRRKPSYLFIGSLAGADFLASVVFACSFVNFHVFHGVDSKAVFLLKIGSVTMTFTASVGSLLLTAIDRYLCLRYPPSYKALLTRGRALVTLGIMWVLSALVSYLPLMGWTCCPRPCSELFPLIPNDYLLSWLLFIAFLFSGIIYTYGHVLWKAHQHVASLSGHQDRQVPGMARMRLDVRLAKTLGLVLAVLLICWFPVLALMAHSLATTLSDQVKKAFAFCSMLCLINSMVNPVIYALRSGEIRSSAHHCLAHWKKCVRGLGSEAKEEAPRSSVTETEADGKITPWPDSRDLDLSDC
Procedure, shortened: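 Human basophil-rich leukocytes from donor blood buffy coats via Ficoll-Paque. Cells pretreated with compound 1 nM to 1 µM for 30 min at 37 °C, then stimulated with anti-IgE 1 µg/mL for 30 min at 37 °C. CD203c (PE) read by flow cytometry on IgE-FITC-gated basophils. Antagonist check: SR 144528 or AM251 100 nM preincubated 30 min. Six experiments in triplicate.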

`O=C(NC1CCCCC1)c1cn(Cc2ccccc2)c2ncccc2c1=O` showed a Ki [1] of over 1000 nM, a Ki [2] of 48.6 nM and a Ratio Ki [3] of over 21.

With `Cc1ccc2c(=O)c(C(=O)NC3CCCCC3)cn(CCc3ccccc3)c2n1` the Ki [1] was over 1000 nM, the Ki [2] was 16.3 nM and the Ratio Ki [3] was over 62.

Work on `Cc1ccc2c(=O)c(C(=O)NC3CCCCCC3)cn(Cc3ccccc3F)c2n1` yielded a Ki [1] of 149 nM, a Ki [2] of 13.4 nM and a Ratio Ki [3] of 11.

In the case of `Cc1ccc2c(n1)N(CCN1CCOCC1)CC(C(=O)NC1CCC(C)CC1)C2O` (stereo not given), the Ki [1] is reported as over 1000 nM and the Ki [2] is reported as over 1000 nM.

Work on `Cc1ccc2c(=O)c(C(=O)NC3CCC(C)CC3)cn(Cc3ccccc3F)c2n1` (stereo not given) yielded a Ki [1] of 37.5 nM, an Emax [4] of 161% and a Ki [2] of 8.4 nM. For the same compound, the EC50 [5] was 138 nM, the Activity [6] was “Agonist” and the Ratio Ki [3] was 4.

`Cc1ccc2c(=O)c(C(=O)NC3CCCC3)cn(CCN3CCOCC3)c2n1` was tested, and the Ki [1] was over 1000 nM, the Activity [7] was “Active” and the Ki [2] was 50 nM. For the same compound, the Ratio Ki [3] was over 20.

For `O=C(NC1CCCCC1)c1cn(Cc2ccc(F)cc2)c2ncccc2c1=O`, the Ki [1] was 384 nM, the Ki [2] was 13 nM and the Ratio Ki [3] was 29.

Compound `Cc1ccc2c(=O)c(C(=O)NC3CCCCCC3)cn(Cc3ccccc3)c2n1` has a Ki [1] of 143 nM, a Ki [2] of 5.1 nM and a Ratio Ki [3] of 28.

`O=C(NC1CCCCC1)c1cn(Cc2ccccc2)c2nc(Cl)ccc2c1=O` showed a Ki [1] of 464 nM, a Ki [2] of 24.6 nM and a Ratio Ki [3] of 19.

Compound `O=C(NC1CCCCC1)c1cn(CCN2CCOCC2)c2cc(Cl)ccc2c1=O` has a Ki [1] of over 1000 nM, a Ki [2] of 3.3 nM and a Ratio Ki [3] of over 303.

For `COc1ccc(Cn2cc(C(=O)NC3CCCCC3)c(=O)c3ccc(C)nc32)cc1`, the Ki [1] was over 1000 nM, the Ki [2] was 35.8 nM and the Ratio Ki [3] was over 28.

In the case of `Cc1ccc2c(=O)c(C(=O)NC3CCCCC3)cn(Cc3ccccc3)c2n1`, the Ki [1] is reported as 127 nM, the Ki [2] is reported as 10 nM and the Ratio Ki [3] is reported as 13.

In the case of `O=C(NC1CCCCC1)c1cn(Cc2ccc(F)cc2)c2nc(Cl)ccc2c1=O`, the Ki [1] is reported as 495 nM, the Ki [2] is reported as 21.4 nM and the Ratio Ki [3] is reported as 23.

`CC1CCC(NC(=O)c2cn(CCN3CCOCC3)c3nc(Cl)ccc3c2=O)CC1` (stereo not given) showed a Ki [1] of over 1000 nM, a Ki [2] of 40.5 nM and a Ratio Ki [3] of over 25.

For `Cc1ccc2c(n1)N(Cc1ccccc1F)CC(C(=O)NC1CCCCC1)C2O` (stereo not given), the Ki [1] was over 1000 nM and the Ki [2] was over 1000 nM.

Work on `CCCCC/C=C\C/C=C\C/C=C\C/C=C\CCCC(=O)NCCCl` yielded a Ki [1] of 3.9 nM, a Ki [2] of 121 nM and a Ratio Ki [3] of 0.03.

`O=C(NC1CCCCC1)c1cn(Cc2ccccc2F)c2nc(Cl)ccc2c1=O` was tested, and the Ki [2] was 18.1 nM.

In the case of `O=C(NC1CCCCC1)c1cn(Cc2ccccc2)c2ccccc2c1=O`, the Ki [1] is reported as over 1000 nM, the Activity [7] is reported as “Active” and the Ki [2] is reported as 4.8 nM. It also gave a Ratio Ki [3] of over 210.

In the case of `Cc1ccc2c(=O)c(C(=O)NC3CCCCCC3)cn(Cc3ccc(F)cc3)c2n1`, the Ki [1] is reported as 4.3 nM, the Ki [2] is reported as 1 nM and the Ratio Ki [3] is reported as 4.3.

Work on `CCCC(C)(C)c1ccc2c(c1)OC(C)(C)[C@@H]1CC=C(C)C[C@@H]21` yielded a Ki [1] of 458 nM, a Ki [2] of 65 nM and a Ratio Ki [3] of 7.

In the case of `Cc1ccc2c(n1)N(Cc1ccccc1)CC(C(=O)NC1CCCCC1)C2O` (stereo not given), the Ki [1] is reported as over 1000 nM and the Ki [2] is reported as over 1000 nM.

Work on `Cc1c(C(=O)c2cccc3ccccc23)c2cccc3c2n1[C@H](CN1CCOCC1)CO3` yielded an Emax [4] of 187%.

In the case of `Cc1ccc2c(=O)c(C(=O)NC3CCC(C)CC3)cn(Cc3ccc(F)cc3)c2n1` (stereo not given), the Ki [1] is reported as 8.7 nM, the Emax [4] is reported as 172% and the Ki [2] is reported as 1.4 nM. The EC50 [5] was 27 nM, the Activity [6] was “Agonist” and the Ratio Ki [3] was 6.

Compound `Cc1ccc2c(=O)c(C(=O)NC3CCCCC3)cn(CCN3CCN(c4ccccc4)CC3)c2n1` has a Ki [1] of over 1000 nM and a Ki [2] of over 1000 nM.

In the case of `O=C(NC1CCCCC1)c1cn(CCN2CCOCC2)c2ncccc2c1=O`, the Ki [1] is reported as over 1000 nM, the Ki [2] is reported as 67.2 nM and the Ratio Ki [3] is reported as over 15.
